{
  "source": "ChEMBL document CHEMBL3868612",
  "about": "“Discovery of a potent and selective ROMK inhibitor with improved pharmacokinetic properties based on an octahydropyrazino[2,1-c][1,4]oxazine scaffold” (Bioorg Med Chem Lett, 2016)",
  "key": {"[1]": {"test": "Stability in human hepatocytes assessed as compound remaining at 90 mins", "assay_type": "ADME, cell-based, Hepatocyte", "details": "read-out: Stability"}, "[2]": {"test": "Stability in rhesus monkey hepatocytes assessed as compound remaining at 90 mins", "assay_type": "ADME, cell-based, Macaca mulatta, Hepatocyte", "details": "read-out: Stability"}, "[3]": {"target": "T1, Inward rectifier potassium channel 13 (Homo sapiens, UniProt O60928)", "T1 sequence (O60928 whole entry)": "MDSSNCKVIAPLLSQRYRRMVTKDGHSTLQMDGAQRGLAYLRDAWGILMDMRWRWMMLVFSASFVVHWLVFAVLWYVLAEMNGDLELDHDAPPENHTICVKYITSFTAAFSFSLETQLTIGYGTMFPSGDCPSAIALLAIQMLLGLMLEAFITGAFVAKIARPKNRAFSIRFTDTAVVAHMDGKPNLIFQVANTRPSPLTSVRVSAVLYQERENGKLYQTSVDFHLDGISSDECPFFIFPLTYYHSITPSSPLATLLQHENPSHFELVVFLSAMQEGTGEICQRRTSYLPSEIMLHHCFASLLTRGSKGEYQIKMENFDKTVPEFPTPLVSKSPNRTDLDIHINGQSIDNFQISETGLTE", "test": "Inhibition of Kir7.1 (unknown origin)"}, "[4]": {"target": "Sodium channel protein type 5 subunit alpha (Homo sapiens, UniProt Q14524)", "sequence (Q14524 whole entry)": "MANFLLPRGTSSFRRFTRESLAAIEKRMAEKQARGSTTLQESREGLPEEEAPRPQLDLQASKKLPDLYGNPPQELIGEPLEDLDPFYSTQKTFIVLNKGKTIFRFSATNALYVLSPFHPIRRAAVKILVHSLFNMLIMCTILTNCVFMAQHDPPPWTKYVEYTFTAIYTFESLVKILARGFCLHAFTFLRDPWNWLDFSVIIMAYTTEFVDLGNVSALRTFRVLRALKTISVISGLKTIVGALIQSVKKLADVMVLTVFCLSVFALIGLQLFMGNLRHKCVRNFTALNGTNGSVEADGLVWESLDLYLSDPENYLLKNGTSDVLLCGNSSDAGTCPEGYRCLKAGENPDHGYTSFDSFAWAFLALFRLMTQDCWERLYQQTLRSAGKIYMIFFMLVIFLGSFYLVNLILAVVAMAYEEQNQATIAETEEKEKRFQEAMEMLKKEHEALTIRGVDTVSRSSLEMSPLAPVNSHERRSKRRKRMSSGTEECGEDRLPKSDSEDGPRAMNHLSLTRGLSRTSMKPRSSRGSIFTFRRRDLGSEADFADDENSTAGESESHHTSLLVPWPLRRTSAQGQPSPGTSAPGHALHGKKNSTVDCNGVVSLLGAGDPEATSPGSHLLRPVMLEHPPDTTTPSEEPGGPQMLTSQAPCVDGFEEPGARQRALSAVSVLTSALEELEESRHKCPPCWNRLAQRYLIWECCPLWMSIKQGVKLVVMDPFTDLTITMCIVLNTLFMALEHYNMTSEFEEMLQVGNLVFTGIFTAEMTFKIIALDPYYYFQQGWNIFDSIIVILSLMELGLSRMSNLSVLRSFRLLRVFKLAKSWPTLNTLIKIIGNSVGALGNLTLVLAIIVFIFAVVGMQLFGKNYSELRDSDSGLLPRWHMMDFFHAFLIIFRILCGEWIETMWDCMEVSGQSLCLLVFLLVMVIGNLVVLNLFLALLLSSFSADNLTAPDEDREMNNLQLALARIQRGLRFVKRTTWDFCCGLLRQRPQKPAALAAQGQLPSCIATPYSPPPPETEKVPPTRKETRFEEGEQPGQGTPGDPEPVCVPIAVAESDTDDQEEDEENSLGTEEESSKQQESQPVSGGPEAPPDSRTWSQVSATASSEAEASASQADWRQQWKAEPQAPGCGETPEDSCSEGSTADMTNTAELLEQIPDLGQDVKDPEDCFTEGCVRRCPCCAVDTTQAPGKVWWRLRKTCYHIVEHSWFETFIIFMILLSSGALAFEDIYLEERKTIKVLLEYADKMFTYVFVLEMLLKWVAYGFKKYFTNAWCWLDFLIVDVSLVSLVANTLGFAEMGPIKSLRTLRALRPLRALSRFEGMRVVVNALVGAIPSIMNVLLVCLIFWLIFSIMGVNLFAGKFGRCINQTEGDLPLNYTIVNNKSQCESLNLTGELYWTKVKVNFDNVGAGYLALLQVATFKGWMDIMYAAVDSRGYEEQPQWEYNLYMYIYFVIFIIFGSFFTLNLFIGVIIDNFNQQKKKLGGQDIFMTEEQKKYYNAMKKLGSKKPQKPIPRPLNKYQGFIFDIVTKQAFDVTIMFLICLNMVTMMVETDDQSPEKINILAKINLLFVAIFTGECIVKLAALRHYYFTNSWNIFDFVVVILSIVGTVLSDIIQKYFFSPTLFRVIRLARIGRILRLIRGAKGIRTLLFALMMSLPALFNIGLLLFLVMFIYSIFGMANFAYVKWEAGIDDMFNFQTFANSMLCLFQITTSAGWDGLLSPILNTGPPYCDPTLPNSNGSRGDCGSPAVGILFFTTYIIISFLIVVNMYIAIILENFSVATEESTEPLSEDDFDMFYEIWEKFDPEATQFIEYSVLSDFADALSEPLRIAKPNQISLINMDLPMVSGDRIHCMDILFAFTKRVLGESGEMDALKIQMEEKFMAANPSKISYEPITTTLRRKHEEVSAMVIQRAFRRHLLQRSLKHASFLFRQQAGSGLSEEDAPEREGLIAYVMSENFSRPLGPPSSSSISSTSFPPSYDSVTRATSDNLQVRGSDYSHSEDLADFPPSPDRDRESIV", "test": "Inhibition of Nav1.5 (unknown origin)"}, "Rattus norvegicus [5]": {"tested_on": "Rattus norvegicus", "test": "Antihypertensive activity in […] rat model assessed as increase in diuresis at 3 mg/kg, po qd measured on day 1 post dose relative to control", "assay_type": "functional", "in_short": "(§1)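 Spontaneously hypertensive rats dosed orally once daily for 3 days at 3, 10 and 30 mg/kg (reference diuretic at 25 mg/kg); 24 h urine output on day 1 expressed as fold increase over vehicle-treated rats; n = 5 per group.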"}, "Rattus norvegicus [6]": {"tested_on": "Rattus norvegicus", "test": "Antihypertensive activity in […] rat model assessed as change in systolic blood pressure at 3 mg/kg, po administered qd measured on day 3", "assay_type": "functional", "in_short": "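Spontaneously hypertensive rats were dosed orally once daily for 3 days. Systolic blood pressure change was read on day 3 relative to vehicle, with n = 5 per group.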"}, "Rattus norvegicus [7]": {"tested_on": "Rattus norvegicus", "test": "Antihypertensive activity in […] rat model assessed as increase in diuresis at 10 mg/kg, po qd measured on day 1 post dose relative to control", "assay_type": "functional", "in_short": "as §1"}, "Rattus norvegicus [8]": {"tested_on": "Rattus norvegicus", "test": "Antihypertensive activity in […] rat model assessed as increase in diuresis at 30 mg/kg, po qd measured on day 1 post dose relative to control", "assay_type": "functional", "in_short": "as §1"}, "Rattus norvegicus [9]": {"tested_on": "Rattus norvegicus", "test": "Antihypertensive activity in […] rat model assessed as increase in diuresis at 25 mg/kg, po qd measured on day 1 post dose relative to control", "assay_type": "functional", "in_short": "as §1"}, "[10]": {"test": "Apparent permeability in pig LLC-PK1 cells", "assay_type": "ADME, cell-based, Sus scrofa"}},
  "note": "pIC50: −log10 of the molar value.",
  "data": [
    {"smiles": "Cc1c([C@@H]2CN3CCN(C(=O)Cc4ccc(-n5cnnn5)cn4)C[C@H]3CO2)ccc(F)c1C#N", "values": [
      {"measurement": "remaining at 1.5 h", "setting": "[1]", "value": 99, "unit": "%"},
      {"measurement": "remaining at 1.5 h", "setting": "[2]", "value": 92, "unit": "%"},
      {"measurement": "pIC50", "setting": "[3]", "value": "< 4.00"},
      {"measurement": "pIC50", "setting": "[4]", "value": "< 4.52"},
      {"measurement": "fold change (FC)", "setting": "Rattus norvegicus [5]", "value": 1.4},
      {"measurement": "Activity", "setting": "Rattus norvegicus [6]", "value": -9, "unit": "mmHg"},
      {"measurement": "fold change (FC)", "setting": "Rattus norvegicus [7]", "value": 1.6},
      {"measurement": "fold change (FC)", "setting": "Rattus norvegicus [8]", "value": 1.8},
      {"measurement": "fold change (FC)", "setting": "Rattus norvegicus [9]", "value": 1.05},
      {"measurement": "Papp", "setting": "[10]", "value": "Permeable"}
    ]}
  ]
}
